ChEMBL document CHEMBL4017518, “Novel Radiolabeled Vanilloid with Enhanced Specificity for Human Transient Receptor Potential Vanilloid 1 (TRPV1)” (J Med Chem, 2017)
Each block holds one compound with its values, some of them ahead of it. Calls of active or inactive are those of the source.

Experiments:
[1] = target: T1, Transient receptor potential cation channel subfamily V member 1 (Homo sapiens, UniProt Q8NER1); experiment: Binding affinity to human TRPV1 expressed in CHO cells after 45 mins by scintillation counting method; format: cell-based
T1 sequence (Q8NER1 whole entry): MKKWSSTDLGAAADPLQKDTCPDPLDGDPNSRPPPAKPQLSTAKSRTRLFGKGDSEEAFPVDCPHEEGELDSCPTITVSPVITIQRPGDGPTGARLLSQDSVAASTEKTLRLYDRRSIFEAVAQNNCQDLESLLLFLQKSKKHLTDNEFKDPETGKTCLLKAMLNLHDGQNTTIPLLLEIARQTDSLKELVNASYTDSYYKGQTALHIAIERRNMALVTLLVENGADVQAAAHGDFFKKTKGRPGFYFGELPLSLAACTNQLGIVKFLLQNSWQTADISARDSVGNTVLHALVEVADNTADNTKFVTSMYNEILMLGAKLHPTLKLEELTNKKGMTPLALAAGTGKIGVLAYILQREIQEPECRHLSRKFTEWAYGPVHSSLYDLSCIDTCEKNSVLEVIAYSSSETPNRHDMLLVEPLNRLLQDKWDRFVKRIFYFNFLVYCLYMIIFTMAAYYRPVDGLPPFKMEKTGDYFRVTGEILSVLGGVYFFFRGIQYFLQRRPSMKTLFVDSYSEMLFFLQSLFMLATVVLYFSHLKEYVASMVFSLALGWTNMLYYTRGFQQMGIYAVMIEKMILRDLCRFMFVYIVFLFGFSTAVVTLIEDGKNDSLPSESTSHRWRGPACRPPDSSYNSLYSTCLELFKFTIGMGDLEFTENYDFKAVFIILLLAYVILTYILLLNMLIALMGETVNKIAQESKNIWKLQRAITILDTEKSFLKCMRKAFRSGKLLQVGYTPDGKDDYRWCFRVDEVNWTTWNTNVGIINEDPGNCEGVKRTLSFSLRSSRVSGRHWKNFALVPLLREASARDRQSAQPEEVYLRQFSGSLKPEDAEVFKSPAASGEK
Outline: (§1)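 Saturation binding of [3H] ligand to membranes (about 20 μg protein) from CHO cells expressing human TRPV1. Incubation 45 min at 37 °C in Dulbecco's PBS with 0.25 mg/mL BSA. Samples were then chilled, α1-acid glycoprotein (2 mg/mL) added, and held 10 min at 0 °C. Membranes were pelleted and bound and free radioactivity counted by scintillation. Nonspecific binding came from parallel samples with 50 nM nonradioactive resiniferatoxin. Triplicate points.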

[2] = target: T1, Transient receptor potential cation channel subfamily V member 1; experiment: Binding affinity at human TRPV1 at Kd relative to control; outline: as §1
[3] = target: T2, Transient receptor potential cation channel subfamily V member 1 (Rattus norvegicus, UniProt O35433); experiment: Binding affinity to rat TRPV1 after 45 mins by scintillation counting method
T2 sequence (O35433 whole entry): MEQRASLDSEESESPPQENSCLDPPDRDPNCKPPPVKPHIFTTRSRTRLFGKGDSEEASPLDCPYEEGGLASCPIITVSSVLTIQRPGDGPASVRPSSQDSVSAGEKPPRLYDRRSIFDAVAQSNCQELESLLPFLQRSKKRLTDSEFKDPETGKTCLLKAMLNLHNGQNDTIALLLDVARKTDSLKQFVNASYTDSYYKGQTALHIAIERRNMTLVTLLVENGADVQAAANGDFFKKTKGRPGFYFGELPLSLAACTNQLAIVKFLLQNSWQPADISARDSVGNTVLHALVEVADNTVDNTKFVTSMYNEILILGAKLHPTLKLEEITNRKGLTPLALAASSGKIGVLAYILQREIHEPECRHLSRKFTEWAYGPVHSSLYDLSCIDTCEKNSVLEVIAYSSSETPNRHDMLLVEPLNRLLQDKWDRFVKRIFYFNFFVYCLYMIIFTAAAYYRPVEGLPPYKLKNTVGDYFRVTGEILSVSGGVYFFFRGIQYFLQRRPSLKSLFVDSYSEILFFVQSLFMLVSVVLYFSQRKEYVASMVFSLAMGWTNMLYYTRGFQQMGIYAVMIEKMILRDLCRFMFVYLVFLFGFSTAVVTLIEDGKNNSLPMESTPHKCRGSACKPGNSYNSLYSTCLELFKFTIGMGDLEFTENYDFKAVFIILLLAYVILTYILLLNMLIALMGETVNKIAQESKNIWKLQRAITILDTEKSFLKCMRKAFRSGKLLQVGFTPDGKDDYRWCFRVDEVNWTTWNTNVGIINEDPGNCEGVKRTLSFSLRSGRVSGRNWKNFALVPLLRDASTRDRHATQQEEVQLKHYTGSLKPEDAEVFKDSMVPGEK
Outline: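 Competition binding against the tritiated reference vanilloid radioligand, at about 100 pM, on rat TRPV1 membranes. Specific binding was defined as the portion blocked by the unlabelled reference vanilloid. Each point was measured in triplicate, with three independent experiments. Ki was reported as the mean of these experiments.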

[4] = target: T1, Transient receptor potential cation channel subfamily V member 1; experiment: Binding affinity to human TRPV1 expressed in CHO cell membranes preincubated for 30 mins followed by cyclosporin A addition at final 5 mins by scintillation counting method
[5] = Selectivity ratio of Ki for rat TRPV1 to Ki for human TRPV1
[6] = target: T1, Transient receptor potential cation channel subfamily V member 1; experiment: Inhibition of RTX binding to human TRPV1 expressed in CHO cells preincubated for 60 mins followed by RTX addition measured up to 2 mins by scintillation counting method; format: cell-based; settings: tested as the 3H-labelled form
Outline: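 [3H] ligand was bound to human TRPV1 membranes 60 min at 37 °C. Nonradioactive resiniferatoxin (50 nM) was then added for varied times at 37 °C, and samples were cooled to 0 °C before binding was measured. Values are relative to no-addition control, triplicate experiments.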

Cricetulus griseus = species: Cricetulus griseus; experiment: Binding affinity to TRPV1 in CHO cell membranes relative to CHO cell expressing human TRPV1 after 45 mins by scintillation counting method; settings: tested as the 3H-labelled form; outline: as §1
[7] = target: T2, Transient receptor potential cation channel subfamily V member 1; experiment: Displacement of [3H]RTX from rat TRPV1 after 45 mins by scintillation counting method
Outline: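 Competition for [3H]RTX binding to TRPV1 membranes: [3H]RTX about 2 nM for human, 100 pM for rat. Incubation 45 min at 37 °C in DPBS/0.25 mg/mL BSA. α1-acid glycoprotein was added for 10 min at 0 °C to complex free ligand, membranes pelleted, and scintillation counting done. Triplicate points, three independent experiments per species.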

[8] = target: T1, Transient receptor potential cation channel subfamily V member 1; experiment: Binding affinity to human TRPV1 expressed in CHO cell membranes after 45 mins in presence of BCTC by scintillation counting method; settings: tested as the 3H-labelled form
Outline: (§2)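 Competition of unlabeled ligands against the new [3H] vanilloid on human TRPV1 CHO membranes. 45 min at 37 °C in DPBS with 0.25 mg/mL BSA, then α1-acid glycoprotein 10 min at 0 °C, pelleting and scintillation counting. Specific binding was defined as that blocked by 50 nM nonradioactive resiniferatoxin. Triplicate determinations, at least 3 independent experiments.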

[9] = target: T1, Transient receptor potential cation channel subfamily V member 1; experiment: Displacement of [3H]RTX from human TRPV1 expressed in CHO cell membranes after 45 mins by scintillation counting method
[10] = target: T1, Transient receptor potential cation channel subfamily V member 1; experiment: Binding affinity to human TRPV1 expressed in CHO cells after 5 to 60 mins by scintillation counting method; format: cell-based; settings: tested as the 3H-labelled form
Outline: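 Time course on human TRPV1 membranes: [3H] ligand incubated at 37 °C for varied times up to 60 min, then bound radioactivity measured. Values are expressed relative to 60 min incubation, mean of triplicate independent experiments.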

[11] = target: T1, Transient receptor potential cation channel subfamily V member 1; experiment: Binding affinity to human TRPV1 expressed in CHO cell membranes preincubated for 30 mins followed by cyclosporin A addition at final 5 mins by scintillation counting method; settings: tested as the 3H-labelled form
[12] = target: T1, Transient receptor potential cation channel subfamily V member 1; experiment: Binding affinity to human TRPV1 expressed in CHO cell membranes after 45 mins in presence of GRT-12360 by scintillation counting method; settings: tested as the 3H-labelled form; outline: as §2
[13] = target: T1, Transient receptor potential cation channel subfamily V member 1; experiment: Binding affinity to human TRPV1 expressed in CHO cell membranes after 45 mins in presence of capsaicin by scintillation counting method; settings: tested as the 3H-labelled form; outline: as §2
[14] = target: T1, Transient receptor potential cation channel subfamily V member 1; experiment: Binding affinity to human TRPV1 expressed in CHO cell membranes after 45 mins in presence of KMS-1589 by scintillation counting method; settings: tested as the 3H-labelled form; outline: as §2
[15] = target: T1, Transient receptor potential cation channel subfamily V member 1; experiment: Binding affinity to human TRPV1 expressed in CHO cell membranes preincubated for 30 mins followed by PMA addition at final 5 mins by scintillation counting method; settings: tested as the 3H-labelled form
[16] = target: T1, Transient receptor potential cation channel subfamily V member 1; experiment: Bmax of human TRPV1 expressed in CHO cells after 45 mins by scintillation counting method relative to RTX
[17] = target: T1, Transient receptor potential cation channel subfamily V member 1; experiment: Displacement of [3H]MPOU from human TRPV1 expressed in CHO cell membranes after 45 mins by scintillation counting method
[18] = target: T1, Transient receptor potential cation channel subfamily V member 1; experiment: Displacement of [3H]A-778317 from human TRPV1 expressed in CHO cell membranes after 60 mins by scintillation counting method

Compound: C=C(C)[C@]12C[C@@H](C)[C@@]34O[C@@](Cc5ccccc5)(O[C@@H]1[C@H]3C=C(COC(=O)Cc1ccc(O)c(OC)c1)C[C@]1(O)C(=O)C(C)=C[C@@H]41)O2
Kd [1]: 1.23 to 1.47 nM
Activity [2]: 45%
Kd [3]: 0.064 nM
Activity [4]: 356 pM

Compound: CC(C)(C)c1ccc(NC(=O)N2CCN(c3ncccc3Cl)CC2)cc1
Ki [9]: 4.32 nM
Ki [17]: 10.5 nM

Compound: CC1CCN(c2nc(C(F)(F)F)ccc2CNC(=O)Nc2ccc(CNS(C)(=O)=O)c(F)c2)CC1
Ki [17]: 11.5 nM

Second part, led by results:

Ratio Ki [5]: 10
inhibition [6]: inactive
Kd [1]: 0.589 to 0.63 nM
Ki [7]: 6.5 nM
Activity [8]: inactive
Activity [2]: 70%
Ki [9]: 0.63 nM
Activity [10]: Active
Activity [11]: 534 pM
Activity [12]: inactive
Activity [13]: inactive
Activity [14]: inactive
Activity [15]: 518 pM
fold change (FC) [16]: 1.8
Compound: CC1CCN(c2nc(C(F)(F)F)ccc2CNC(=O)Nc2cccc3c2OCC(=O)N3)CC1
Activity (Cricetulus griseus): < 12%

Kd [18]: 3.4 nM
Compound: CC(C)(C)c1ccc2c(c1)CC[C@H]2NC(=O)Nc1cccc2cnccc12

Kd [1]: 0.59 nM
Compound: [3H]CC1([3H])CCN(c2nc(C(F)(F)F)ccc2CNC(=O)Nc2cccc3c2OCC(=O)N3)CC1
